KCNK3 inh: human KCNK3 channel inhibitors, primary screen, CHO cells, FluxOR thallium flux, B-score; Potassium channel subfamily K member 3 (Homo sapiens), O14649; FluxOR fluorescence; active compounds read low; B-score at 10 µM; 340,000 compounds, 0.84% hits;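 active means B-score under library mean minus 4 SD, starting fluorescence ratio at most library mean plus 5 SD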;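 further: more negative B-score means stronger inhibition of thallium flux through KCNK3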
KCNK9 block: KCNK9 potassium channel inhibitors, primary screen, HEK293 cells, thallium flux | Potassium channel subfamily K member 9 (Homo sapiens), Q9NPC2 | 310,000 compounds, 1.2% hits | FluxOR thallium flux fluorescence; active compounds read low | B-score at 10 µM;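 active means ratio B-score over 3 SD below the library mean, with starting fluorescence within 5 SD of its mean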;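 further: negative B-score means less thallium flux so channel inhibition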
hERG rescue: hERG rescue from dofetilide block, primary screen, cell-based, CHO-hERG, FluxOR thallium flux, dofetilide IC70; Voltage-gated inwardly rectifying potassium channel KCNH2 (Homo sapiens), Q12809; dofetilide IC70 present; activation (rescue from dofetilide block), less the hit threshold, % at 10 µM; 310,000 compounds, 0.51% hits; AID 1511, 2009;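 active means activation above the mean of controls blocked by dofetilide plus 5 SD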;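 further: thallium influx through hERG after potassium depolarization seen as dye fluorescence rise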
Kir21 block: inhibitors of mouse Kir2.1 inward-rectifier potassium channel; AID 1672, 2009; 310,000 compounds, 0.85% hits; Inward rectifier potassium channel 2 (Mus musculus), P35561; B-score at 10 µM; HEK293-Kir2.1, FluxOR thallium flux fluorescence; active compounds read low;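 active means fluorescence ratio B-score at or below minus 3 SD of library scores, with starting-brightness B-score within 2 SD, cut at about -4.2 in these data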;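 further: channel flux triggered by added potassium and thallium sulfate stimulus; B-score of peak minus minimum fluorescence over baseline after thallium stimulus; more negative B-score means stronger Kir2.1 block with less thallium influx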
Target sequence (P35561 whole entry, looked up): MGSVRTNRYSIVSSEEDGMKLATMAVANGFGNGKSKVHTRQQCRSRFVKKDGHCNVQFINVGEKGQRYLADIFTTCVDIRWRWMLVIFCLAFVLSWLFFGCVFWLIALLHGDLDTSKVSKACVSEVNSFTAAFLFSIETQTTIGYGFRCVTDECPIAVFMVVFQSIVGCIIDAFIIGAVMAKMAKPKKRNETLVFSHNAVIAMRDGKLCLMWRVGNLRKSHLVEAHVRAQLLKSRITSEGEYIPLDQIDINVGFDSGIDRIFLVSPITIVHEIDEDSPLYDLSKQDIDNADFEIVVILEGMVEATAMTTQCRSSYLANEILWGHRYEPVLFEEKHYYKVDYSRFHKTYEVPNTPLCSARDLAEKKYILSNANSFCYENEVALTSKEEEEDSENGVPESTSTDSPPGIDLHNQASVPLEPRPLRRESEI
KCNQ1 pot: potentiators or activators of KCNQ1 channel, primary screen, cell-based, thallium flux, high-throughput | Potassium voltage-gated channel subfamily KQT member 1 (Homo sapiens), P51787 | B-score at 10 µM | 310,000 compounds, 0.35% hits | CHO-K1 KCNQ1, thallium flux FluxOR fluorescence; active compounds read high | AID 2648, 2010;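 active means fluorescence ratio B-score, a plate-corrected score, at least three library SD, with initial intensity B-score within 5 SD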
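Doses: Single concentration per compound, DMSO matched to controls | Test system: KCNQ1-transfected CHO-K1 cells | Timing: 90 min dye loading and 20 min compound exposure, both at room temperature | Measured by: Kinetic FluxOR thallium fluorescence, 10-s 1-Hz baseline, 110-s post-stimulus read | Medium: Assay buffer with matched DMSO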
KCNQ1 block: inhibitors of human KCNQ1 channel, primary screen, cell-based, thallium flux, high-throughput; Potassium voltage-gated channel subfamily KQT member 1 (Homo sapiens), P51787; CHO-K1 KCNQ1, FluxOR thallium flux fluorescence; active compounds read high; B-score at 10 µM; 310,000 compounds, 1.3% hits; AID 2642, 2010;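 active means compounds whose thallium flux B-score, printed positive for inhibition, exceeds three library SD while starting fluorescence stays within three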;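 further: channel opened by potassium depolarization with thallium stimulus after 20 min compound exposure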
An asterisk follows results filed as active; i = inactive; nt = no result given. Shown are actives, neighbours in structure and some others; about 3.8% of the full set was active somewhere.

SMILES	KCNK3 inh	KCNK9 block	hERG rescue	Kir21 block	KCNQ1 pot	KCNQ1 block
CC(=O)N1C(C(=O)O)Cc2c([nH]c3ccccc23)C1C (stereo not drawn)	i	i	-4.3	1.25	i	i
CN(C)CCCN(C(=O)CCc1ccccc1)c1nc2ccc(F)cc2s1	i	i	-15.7	-4.87*	i	i
Cc1ccc(C)c(N2CCN(CCCNC(=O)Cn3cccc3C(=O)c3ccccc3)CC2)c1	i	i	-17.3	-5.43*	i	i
CCn1cc(C2N3CC4(C)CN2CC(C)(C3)C4=O)c2ccccc21 (stereo not drawn)	i	i	-16.2	0.06	i	i
Cc1ccc(OCC(=O)OCC(=O)Nc2sccc2C(N)=O)cc1C	i	i	-8.6	1.87	i	i
C/C=C/c1ccc(OCCCCOc2c(OC)cccc2OC)c(OC)c1	i	i	-1.9	0.68	i	i
CN1CCN(c2ccc(Nc3ccnc4cc(Cl)ccc34)cc2)CC1	i	i	-7.1	-6.79*	i	i
CS(=O)(=O)c1nc(-c2ccco2)cc(C(F)(F)F)n1	nt	i	-24.9	-0.5	i	7*
Cc1noc(C)c1S(=O)(=O)Nc1ccc2c(c1)C(=O)N([C@H](C)CO)C[C@H](C)[C@@H](CN(C)C(=O)Nc1ccccc1)O2	i	nt	nt	nt	nt	nt
CCOC(=O)C(Cc1ccccc1)NC(=O)CCCC(=O)c1ccccc1 (stereo not drawn)	i	i	-16.3	0	i	8*
COc1ccc(N2C(=O)c3cccc4c(N(C)CCO)ccc(c34)C2=O)cc1	i	i	-11.9	0.14	i	7*
Oc1ccccc1Cn1c(-c2ccccc2O)nc2ccccc21	i	i	-11.0	0.63	i	i
N#Cc1ccsc1NC(=O)CN1CCN(c2ccc(O)cc2)CC1	i	i	-2.0	-0.52	i	i
CCOC(=O)c1ccc(N2CCN(c3cc(C)ccc3C)CC2)c(N)c1	i	-6.76*	-6.8	0.27	i	i
CCCn1c(Nc2ccc(Cl)cc2)nc2ccccc21	i	i	-8.9	1.88	i	i
COc1cc(NC(=S)NNC(=O)C(C)(C)O)cc(OC)c1	i	i	8.9*	0	i	i
CCCSC(=S)c1c(C)[nH]n(-c2ccccc2)c1=O	i	i	26.9*	0	16*	i
c1ccc(CCSc2nccn2-c2ccccc2)cc1	i	i	-7.2	-0.01	i	i
CCc1ccc(-c2csc3nc[nH]c(=O)c23)cc1	i	i	0.0	1.07	i	i
Cn1c(-c2ccc3c(c2)OCO3)cnc1NCc1cccc(Cl)c1	i	i	-16.1	-2.72	i	i
CCCCOc1ccc(-c2nnn(C(C)C(=O)OCC)n2)cc1 (stereo not drawn)	i	-7.22*	-3.1	-0.06	i	i
COCCNC(=O)/C(C#N)=C/c1ccc(OC(=O)c2cccs2)c(OC)c1	i	i	-10.7	-6.02*	i	i
C=CCN(CC=C)C(=O)c1cccc(S(=O)(=O)N2c3ccccc3CC2C)c1 (stereo not drawn)	i	i	-10.6	-1.12	i	i
COc1ccc(OC)c(NC(=O)C(=O)NNC(=O)COc2ccc(Br)cc2C)c1	i	i	103.9*	2.08	66*	i
CCCCC(=O)N/N=C(C)/C=C/c1ccccc1F	i	i	-13.4	-0.28	i	i
Cc1ccc(NC(=O)C2CCN(S(=O)(=O)c3cc([N+](=O)[O-])ccc3Cl)CC2)nc1	i	nt	nt	nt	nt	nt
O=C(Cc1ccc([N+](=O)[O-])cc1)N1CCCCCC1	i	i	-9.0	-0.84	i	i
CCN(CC)C(=O)c1sc(NC(=O)Cc2ccccc2)c(C#N)c1C	i	i	-2.3	-0.44	i	i
COc1ccc(/C=C2/C(=N)N3C(=NC2=O)Sc2cc(S(C)(=O)=O)ccc23)cc1OC	nt	i	-5.1	0.02	i	i
COc1cc2c(cc1OC)C(C(N)=O)NCC2 (stereo not drawn)	i	nt	nt	nt	nt	nt
